Results as given in ChEMBL document CHEMBL4304753, “Identification of New Small-Molecule Inducers of Estrogen-related Receptor α (ERRα) Degradation” (ACS Med Chem Lett, 2019).
Active and inactive are the calls of the source. No cut-off for these calls is given here.

Assays:
[1] = target: T1, Steroid hormone receptor ERR1 (Homo sapiens, UniProt P11474); test: Binding affinity to GST-tagged ERRalpha-LBD (unknown origin) using fluorescein-conjugated coactivator PGC-1alpha incubated for 1 hr by TR-FRET assay
T1 sequence (P11474 whole entry): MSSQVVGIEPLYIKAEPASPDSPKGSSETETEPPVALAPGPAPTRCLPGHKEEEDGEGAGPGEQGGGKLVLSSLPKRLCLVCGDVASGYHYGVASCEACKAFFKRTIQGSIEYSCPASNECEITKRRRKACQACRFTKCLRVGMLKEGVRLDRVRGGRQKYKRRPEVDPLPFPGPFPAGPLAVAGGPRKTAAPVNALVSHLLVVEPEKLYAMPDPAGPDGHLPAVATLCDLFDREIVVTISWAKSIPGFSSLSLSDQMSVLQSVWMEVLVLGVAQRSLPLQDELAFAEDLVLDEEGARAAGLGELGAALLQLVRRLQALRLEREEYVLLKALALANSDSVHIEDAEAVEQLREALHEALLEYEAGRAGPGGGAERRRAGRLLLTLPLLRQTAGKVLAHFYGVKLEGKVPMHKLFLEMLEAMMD

[2] = target: T2, von Hippel-Lindau disease tumor suppressor/Steroid hormone receptor ERR1 (Homo sapiens) (UniProt P11474+P40337); test: Protac activity at VHL/ERRalpha in human MDA-MB-231 cells assessed as induction of […] degradation at 100 nM incubated for 4 hrs by Western blot analysis relative to control; type: cell-based
How it was run: (§1)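 MDA-MB-231 breast cancer cells were treated at the indicated concentrations for 4.0 h. ERRα protein was measured by Western blot, and % degradation was derived by densitometric image analysis. Values are means of at least three independent experiments.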

[3] = target: T2, von Hippel-Lindau disease tumor suppressor/Steroid hormone receptor ERR1 (Homo sapiens); test: Protac activity at VHL/ERRalpha in human MDA-MB-231 cells assessed as induction of […] degradation at 30 nM incubated for 4 hrs by Western blot analysis relative to control; type: cell-based; how it was run: as §1
[4] = target: T2, von Hippel-Lindau disease tumor suppressor/Steroid hormone receptor ERR1 (Homo sapiens); test: Protac activity at VHL/ERRalpha in human MDA-MB-231 cells assessed as induction of […] degradation at 300 nM incubated for 4 hrs by Western blot analysis relative to control; type: cell-based; how it was run: as §1
[5] = target: T3, Steroid hormone receptor ERR1 (Homo sapiens) (UniProt P11474); test: Ratio of IC50 for XCT790 to IC50 for test compound for binding affinity to GST-tagged ERRalpha-LBD (unknown origin) using fluorescein-conjugated coactivator PGC-1alpha incubated for 1 hr by TR-FRET assay
T3 sequence (whole entry): T1 sequence (P11474 whole entry)

[6] = target: T2, von Hippel-Lindau disease tumor suppressor/Steroid hormone receptor ERR1 (Homo sapiens); test: Protac activity at VHL/ERRalpha in human MDA-MB-231 cells assessed as induction of […] degradation at 1 uM incubated for 4 hrs by Western blot analysis; type: cell-based; how it was run: as §1
[7] = target: T2, von Hippel-Lindau disease tumor suppressor/Steroid hormone receptor ERR1 (Homo sapiens); test: Protac activity at VHL/ERRalpha in human MDA-MB-231 cells assessed as induction of […] degradation at 10 nM incubated for 4 hrs by Western blot analysis relative to control; type: cell-based; how it was run: as §1
[8] = target: T2, von Hippel-Lindau disease tumor suppressor/Steroid hormone receptor ERR1 (Homo sapiens); test: Protac activity at VHL/ERRalpha in human MDA-MB-231 cells assessed as induction of […] degradation at 3.0 nM incubated for 4 hrs by Western blot analysis; type: cell-based; how it was run: as §1
[9] = target: T2, von Hippel-Lindau disease tumor suppressor/Steroid hormone receptor ERR1 (Homo sapiens); test: Protac activity at VHL/ERRalpha in human MDA-MB-231 cells assessed as decrease in ATP5B protein expression level at 100 nM incubated for 24 hrs by Western blot analysis; type: cell-based
How it was run: (§2)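 MDA-MB-231 breast cancer cells were exposed to the degrader for 24 h. Protein levels of the ERRα downstream targets ATP5B, MCAD and PDK4 were then assessed by Western blot.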

[10] = target: T2, von Hippel-Lindau disease tumor suppressor/Steroid hormone receptor ERR1 (Homo sapiens); test: Protac activity at VHL/ERRalpha in human MDA-MB-231 cells assessed as induction of […] degradation incubated for 48 hrs by Western blot analysis; type: cell-based
How it was run: (§3)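 For the time course, MDA-MB-231 cells were exposed to PROTAC at 30 nM. ERRα protein was sampled from 30 min up to 48 h after treatment and analysed by Western blot.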

[11] = target: T2, von Hippel-Lindau disease tumor suppressor/Steroid hormone receptor ERR1 (Homo sapiens); test: Protac activity at VHL/ERRalpha in human MDA-MB-231 cells assessed as decrease in PDK4 protein expression level at 100 nM incubated for 24 hrs by Western blot analysis; type: cell-based; how it was run: as §2
[12] = target: T2, von Hippel-Lindau disease tumor suppressor/Steroid hormone receptor ERR1 (Homo sapiens); test: Protac activity at VHL/ERRalpha in human MDA-MB-231 cells assessed as induction of […] degradation incubated for 4 hrs by Western blot analysis; type: cell-based; how it was run: as §1
[13] = target: T2, von Hippel-Lindau disease tumor suppressor/Steroid hormone receptor ERR1 (Homo sapiens); test: Protac activity at VHL/ERRalpha in human MDA-MB-231 cells assessed as induction of […] degradation incubated for 0.5 to 4 hrs by Western blot analysis; type: cell-based; how it was run: as §3
[14] = target: von Hippel-Lindau disease tumor suppressor/Steroid hormone receptor ERR2 (Homo sapiens) (UniProt O95718+P40337); test: Protac activity at VHL/ERRbeta in human MDA-MB-231 cells assessed as induction of […] degradation up to 10 uM incubated for 4 hrs by Western blot analysis; type: cell-based
How it was run: (§4)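 Levels of the ERRβ and ERRγ homologues were assessed by Western blot in MDA-MB-231 cells after 4.0 h treatment at concentrations up to 10.0 μM.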

[15] = target: T2, von Hippel-Lindau disease tumor suppressor/Steroid hormone receptor ERR1 (Homo sapiens); test: Protac activity at VHL/ERRalpha in epoxomicin pre-treated human MDA-MB-231 cells assessed as induction of […] degradation at 30 nM incubated for 4 hrs by Western blot analysis; type: cell-based
How it was run: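 Before treatment with PROTAC at 30 nM for 4.0 h, MDA-MB-231 cells were preincubated with the proteasome inhibitor epoxomicin. ERRα protein was then assessed by Western blot.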

[16] = target: von Hippel-Lindau disease tumor suppressor/Estrogen-related receptor gamma (Homo sapiens) (UniProt P62508+P40337); test: Protac activity at VHL/ERRgamma in human MDA-MB-231 cells assessed as induction of […] degradation up to 10 uM incubated for 4 hrs by Western blot analysis; type: cell-based; how it was run: as §4
[17] = target: T2, von Hippel-Lindau disease tumor suppressor/Steroid hormone receptor ERR1 (Homo sapiens); test: Protac activity at VHL/ERRalpha in human MDA-MB-231 cells assessed as decrease in MCAD protein expression level at 100 nM incubated for 24 hrs by Western blot analysis; type: cell-based; how it was run: as §2

T2 sequence (P40337 whole entry, looked up, one chain of several): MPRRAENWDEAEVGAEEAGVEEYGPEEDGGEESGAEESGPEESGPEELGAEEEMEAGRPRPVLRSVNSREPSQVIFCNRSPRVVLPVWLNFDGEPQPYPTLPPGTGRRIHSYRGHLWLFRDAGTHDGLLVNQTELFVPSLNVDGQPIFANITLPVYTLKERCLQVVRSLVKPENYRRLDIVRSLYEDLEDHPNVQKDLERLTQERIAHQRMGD
Sequence of von Hippel-Lindau disease tumor suppressor/Estrogen-related receptor gamma (Homo sapiens) (P40337 whole entry, looked up): as the sequence (P40337 whole entry, looked up, one chain of several) above
Sequence of von Hippel-Lindau disease tumor suppressor/Estrogen-related receptor gamma (Homo sapiens) (P62508 whole entry, looked up): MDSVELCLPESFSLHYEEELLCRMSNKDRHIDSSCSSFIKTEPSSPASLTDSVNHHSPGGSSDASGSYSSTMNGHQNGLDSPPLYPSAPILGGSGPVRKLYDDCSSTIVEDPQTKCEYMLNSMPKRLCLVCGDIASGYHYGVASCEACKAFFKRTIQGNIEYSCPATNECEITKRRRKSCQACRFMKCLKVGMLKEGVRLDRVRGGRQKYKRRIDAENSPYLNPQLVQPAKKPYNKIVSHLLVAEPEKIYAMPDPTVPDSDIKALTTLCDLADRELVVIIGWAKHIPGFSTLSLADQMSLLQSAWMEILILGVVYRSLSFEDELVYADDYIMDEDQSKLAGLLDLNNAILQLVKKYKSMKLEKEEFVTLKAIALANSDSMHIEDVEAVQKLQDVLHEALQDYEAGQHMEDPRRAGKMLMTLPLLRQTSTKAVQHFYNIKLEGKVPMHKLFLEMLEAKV
Sequence of von Hippel-Lindau disease tumor suppressor/Steroid hormone receptor ERR2 (Homo sapiens) (O95718 whole entry, looked up): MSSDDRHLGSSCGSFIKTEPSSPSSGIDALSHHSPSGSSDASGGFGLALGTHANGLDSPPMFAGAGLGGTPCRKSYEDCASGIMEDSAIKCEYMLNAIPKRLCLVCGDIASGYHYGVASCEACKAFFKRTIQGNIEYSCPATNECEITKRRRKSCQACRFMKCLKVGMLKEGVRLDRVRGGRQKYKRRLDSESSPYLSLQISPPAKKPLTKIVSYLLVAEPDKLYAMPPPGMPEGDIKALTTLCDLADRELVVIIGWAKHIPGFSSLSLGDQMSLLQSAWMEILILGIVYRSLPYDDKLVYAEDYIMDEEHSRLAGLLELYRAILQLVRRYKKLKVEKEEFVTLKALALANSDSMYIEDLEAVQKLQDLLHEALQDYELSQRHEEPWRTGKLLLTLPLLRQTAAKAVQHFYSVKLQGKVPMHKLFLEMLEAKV
Sequence of von Hippel-Lindau disease tumor suppressor/Steroid hormone receptor ERR2 (Homo sapiens) (P40337 whole entry, looked up): as the sequence (P40337 whole entry, looked up, one chain of several) above

Row | Compound | IC50 [1] [nM] | Activity [2] [%] | Activity [3] [%] | further results
1 | COc1cc(/C=C(\C#N)C(=O)NCCCCCCC(=O)N[C@H](C(=O)N2C[C@H](O)C[C@H]2C(=O)NCc2ccc(-c3scnc3C)cc2)C(C)(C)C)ccc1OCc1ccc(C(F)(F)F)cc1C(F)(F)F | 12.3 | 71 | 23 | –
2 | COc1cc(/C=C(\C#N)C(=O)NCCCCCCCC(=O)N[C@H](C(=O)N2C[C@H](O)C[C@H]2C(=O)NCc2ccc(-c3scnc3C)cc2)C(C)(C)C)ccc1OCc1ccc(C(F)(F)F)cc1C(F)(F)F | 7.67 | 9 | 3 | –
3 | COc1cc(/C=C(\C#N)C(=O)NCCCCCC(=O)N[C@H](C(=O)N2C[C@H](O)C[C@H]2C(=O)NCc2ccc(-c3scnc3C)cc2)C(C)(C)C)ccc1OCc1ccc(C(F)(F)F)cc1C(F)(F)F | 5.67 | 78 | 58 | –
4 | COc1cc(/C=C(\C#N)C(=O)NCCOCCOCCOCCC(=O)N[C@H](C(=O)N2C[C@H](O)C[C@H]2C(=O)NCc2ccc(-c3scnc3C)cc2)C(C)(C)C)ccc1OCc1ccc(C(F)(F)F)cc1C(F)(F)F | 7 | 4 | 0 | Activity [4]: 10%
5 | COc1cc(/C=C(\C#N)C(=O)NCCOCC(=O)N[C@H](C(=O)N2C[C@H](O)C[C@H]2C(=O)NCc2ccc(-c3scnc3C)cc2)C(C)(C)C)ccc1OCc1ccc(C(F)(F)F)cc1C(F)(F)F | 11.3 | 92 | 79 | –
6 | COc1cc(/C=C(\C#N)C(=O)NCCCCC(=O)O)ccc1OCc1ccc(C(F)(F)F)cc1C(F)(F)F | 6 | – | – | –
7 | COc1cc(/C=C(\C#N)C(=O)NCCCCC(=O)N[C@H](C(=O)N2C[C@@H](O)C[C@H]2C(=O)NCc2ccc(-c3scnc3C)cc2)C(C)(C)C)ccc1OCc1ccc(C(F)(F)F)cc1C(F)(F)F | 5.33 | – | 6 | –
8 | COc1cc(/C=C(\C#N)C(=O)O)ccc1OCc1ccc(C(F)(F)F)cc1C(F)(F)F | 5.67 | – | – | Ratio IC50 [5]: 11
9 | COc1cc(/C=C(\C#N)C(N)=O)ccc1OCc1ccc(C(F)(F)F)cc1C(F)(F)F | 4.33 | – | – | –
10 | Cc1ncsc1-c1ccc(CNC(=O)[C@@H]2C[C@@H](O)CN2C(=O)[C@@H](N)C(C)(C)C)cc1 | – | – | – | Activity [6]: inactive
11 | COc1cc(/C=C(\C#N)C(=O)NCCOCCC(=O)N[C@H](C(=O)N2C[C@H](O)C[C@H]2C(=O)NCc2ccc(-c3scnc3C)cc2)C(C)(C)C)ccc1OCc1ccc(C(F)(F)F)cc1C(F)(F)F | 9.33 | 89 | 63 | Activity [7]: 25%
12 | COc1cc(/C=C(\C#N)C(=O)NCCCC(=O)N[C@H](C(=O)N2C[C@H](O)C[C@H]2C(=O)NCc2ccc(-c3scnc3C)cc2)C(C)(C)C)ccc1OCc1ccc(C(F)(F)F)cc1C(F)(F)F | 6.33 | 85 | 58 | –
13 | COc1cc(/C=C(\C#N)C(=O)NCCC(=O)N[C@H](C(=O)N2C[C@H](O)C[C@H]2C(=O)NCc2ccc(-c3scnc3C)cc2)C(C)(C)C)ccc1OCc1ccc(C(F)(F)F)cc1C(F)(F)F | 7.33 | 50 | 28 | –
14 | COc1cc(/C=C(\C#N)C(=O)NCCOCCOCCC(=O)N[C@H](C(=O)N2C[C@H](O)C[C@H]2C(=O)NCc2ccc(-c3scnc3C)cc2)C(C)(C)C)ccc1OCc1ccc(C(F)(F)F)cc1C(F)(F)F | 5.33 | 15 | 0 | Activity [4]: 19%
15 | COc1cc(/C=C(\C#N)C(=O)NCCOCCC(=O)O)ccc1OCc1ccc(C(F)(F)F)cc1C(F)(F)F | 4.67 | – | – | Activity [6]: inactive
16 | COCCNC(=O)/C(C#N)=C/c1ccc(OCc2ccc(C(F)(F)F)cc2C(F)(F)F)c(OC)c1 | 4.33 | – | – | –
17 | COc1cc(/C=C(\C#N)C(=O)NCCCCC(=O)N[C@H](C(=O)N2C[C@H](O)C[C@H]2C(=O)NCc2ccc(-c3scnc3C)cc2)C(C)(C)C)ccc1OCc1ccc(C(F)(F)F)cc1C(F)(F)F | 12.7 | 96 | 83 | Activity [8]: Active; Activity [9]: Active; Activity [10]: inactive; Activity [7]: 39%; Activity [11]: Active; Activity [12]: Dose-dependent effect; Activity [13]: Active; Activity [14]: inactive; Activity [15]: inactive; Activity [16]: inactive; Activity [17]: Active
18 | COc1cc(/C=C2\SC(=O)N(CCOCCC(=O)N[C@H](C(=O)N3C[C@H](O)C[C@H]3C(=O)NCc3ccc(-c4scnc4C)cc3)C(C)(C)C)C2=O)ccc1Oc1ccc(C#N)cc1C(F)(F)F | 8 | 40 | 1 | –
19 | COC(=O)/C(C#N)=C/c1ccc(OCc2ccc(C(F)(F)F)cc2C(F)(F)F)c(OC)c1 | 20.3 | – | – | –
